ChEMBL document CHEMBL3400013, “Synthesis and biological activity evaluation of hydrazone derivatives based on a Tröger's base skeleton” (Bioorg Med Chem, 2015)
The source made the active and inactive calls. No cut-off for these calls is given here.

Test system: BJ
Assay: Selectivity index, ratio of IC50 for human BJ cells to IC50 for human K562 cells
Assay type: functional
Details: not given

Row | Compound | Ratio IC50
1 | O=C(N/N=C/c1nccc2ccccc12)c1ccc2c3c(ccc2c1)N1Cc2c(ccc4cc(C(=O)N/N=C/c5nccc6ccccc56)ccc24)N(C3)C1 | 121.9

Test system: Nucleic Acid
Assay: Binding affinity to DNA (unknown origin) assessed as DNA intercalation by UV-visible spectrophotometry in presence of Zn2+
Assay type: nucleic-acid assay
Details: not given

Row | Compound | Activity
2 | O=C(N/N=C/c1nccc2ccccc12)c1ccc2c3c(ccc2c1)N1Cc2c(ccc4cc(C(=O)N/N=C/c5nccc6ccccc56)ccc24)N(C3)C1 | Active

Test system: BJ
Assay: Selectivity index, ratio of IC50 for human BJ cells to IC50 for human K562-TAX cells
Assay type: functional
Details: not given

Row | Compound | Ratio IC50
3 | O=C(N/N=C/c1nccc2ccccc12)c1ccc2c3c(ccc2c1)N1Cc2c(ccc4cc(C(=O)N/N=C/c5nccc6ccccc56)ccc24)N(C3)C1 | 9.9

Test system: CCRF-CEM
Assay: Cell cycle arrest in human CCRF-CEM cells assessed as accumulation at S phase at 5 times IC50 after 24 hrs by propidium iodide staining-based flow cytometry
Assay type: functional
Details: not given
Procedure, shortened: (§1)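 Cells were then fixed in 70% ethanol, washed in hypotonic citrate buffer, treated with RNase (50 µg/mL) and stained with propidium iodide. Flow cytometry used a 488 nm laser. Apoptosis was scored as the percentage of particles with propidium content below G0/G1.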

Row | Compound | Activity [%]
4 | O=C(N/N=C/c1nccc2ccccc12)c1ccc2c3c(ccc2c1)N1Cc2c(ccc4cc(C(=O)N/N=C/c5nccc6ccccc56)ccc24)N(C3)C1 | 39.87

Test system: BJ
Assay: Selectivity index, ratio of IC50 for human BJ cells to IC50 for human CCRF-CEM cells
Assay type: functional
Details: pooled result: one value given for 2 cell lines, strains, targets or settings

Row | Compound | Ratio IC50
5 | O=C(N/N=C/c1nccc2ccccc12)c1ccc2c3c(ccc2c1)N1Cc2c(ccc4cc(C(=O)N/N=C/c5nccc6ccccc56)ccc24)N(C3)C1 | 172

Test system: CCRF-CEM
Assay: Cell cycle arrest in human CCRF-CEM cells assessed as accumulation at G0/G1 phase at IC50 after 24 hrs by propidium iodide staining-based flow cytometry
Assay type: functional
Details: not given
Procedure, shortened: as §1

Row | Compound | Activity [%]
6 | O=C(N/N=C/c1nccc2ccccc12)c1ccc2c3c(ccc2c1)N1Cc2c(ccc4cc(C(=O)N/N=C/c5nccc6ccccc56)ccc24)N(C3)C1 | 46.09

Test system: K562
Assay: Cytostatic activity against human K562 cells after 72 hrs by MTT assay
Assay type: functional, cell-based
Details: K562, 72 h
Procedure, shortened: (§2)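 Cells were seeded at 25,000–30,000 per well and pre-incubated for 24 h at 37°C in 5% CO2. Four-fold compound dilutions were added in duplicate and incubated for 72 h. MTT was added for 1–4 h, and formazan was dissolved in 10% aq SDS (pH 5.5) overnight at 37°C. OD was read at 540 nm. IC50 came from dose-response curves, mean ± SD of eight independent experiments.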

Row | Compound | IC50 [µM]
7 | O=C(N/N=C/c1nccc2ccccc12)c1ccc2c3c(ccc2c1)N1Cc2c(ccc4cc(C(=O)N/N=C/c5nccc6ccccc56)ccc24)N(C3)C1 | 0.82

Test system: not listed separately
Assay: Cytostatic activity against human p53-/- HCT116 cells after 72 hrs by MTT assay
Assay type: functional, cell-based
Details: HCT-116, 72 h
Procedure, shortened: as §2

Row | Compound | IC50 [µM]
8 | O=C(N/N=C/c1nccc2ccccc12)c1ccc2c3c(ccc2c1)N1Cc2c(ccc4cc(C(=O)N/N=C/c5nccc6ccccc56)ccc24)N(C3)C1 | 25.3

Test system: not listed separately
Assay: Cytostatic activity against human CEM-DNR cells after 72 hrs by MTT assay
Assay type: functional, cell-based
Details: not given
Procedure, shortened: as §2

Row | Compound | IC50 [µM]
9 | O=C(N/N=C/c1nccc2ccccc12)c1ccc2c3c(ccc2c1)N1Cc2c(ccc4cc(C(=O)N/N=C/c5nccc6ccccc56)ccc24)N(C3)C1 | 6.29

Test system: Staphylococcus aureus
Assay: Antimicrobial activity against methicillin-resistant Staphylococcus aureus MRSA 4591 up to 200 uM after 24 to 48 hrs by broth microdilution method
Assay type: functional, organism-based
Details: not given

Row | Compound | Activity
10 | O=C(N/N=C/c1nccc2ccccc12)c1ccc2c3c(ccc2c1)N1Cc2c(ccc4cc(C(=O)N/N=C/c5nccc6ccccc56)ccc24)N(C3)C1 | inactive

Test system: K562
Assay: Selectivity index, ratio of IC50 for human MRC5 cells to IC50 for human K562 cells
Assay type: functional
Details: not given

Row | Compound | Ratio IC50
11 | O=C(N/N=C/c1nccc2ccccc12)c1ccc2c3c(ccc2c1)N1Cc2c(ccc4cc(C(=O)N/N=C/c5nccc6ccccc56)ccc24)N(C3)C1 | 121.9

Test system: not listed separately
Assay: Cytostatic activity against human HCT116 cells after 72 hrs by MTT assay
Assay type: functional, cell-based
Details: HCT-116, 72 h
Procedure, shortened: as §2

Row | Compound | IC50 [µM]
12 | O=C(N/N=C/c1nccc2ccccc12)c1ccc2c3c(ccc2c1)N1Cc2c(ccc4cc(C(=O)N/N=C/c5nccc6ccccc56)ccc24)N(C3)C1 | 17.7

Test system: Escherichia coli
Assay: Antimicrobial activity against Escherichia coli CCM 3954 up to 200 uM after 24 to 48 hrs by broth microdilution method
Assay type: functional, organism-based
Details: not given

Row | Compound | Activity
13 | O=C(N/N=C/c1nccc2ccccc12)c1ccc2c3c(ccc2c1)N1Cc2c(ccc4cc(C(=O)N/N=C/c5nccc6ccccc56)ccc24)N(C3)C1 | inactive

Test system: Escherichia coli
Assay: Antimicrobial activity against multidrug-resistant Escherichia coli C/16702 up to 200 uM after 24 to 48 hrs by broth microdilution method
Assay type: functional, organism-based
Details: not given

Row | Compound | Activity
14 | O=C(N/N=C/c1nccc2ccccc12)c1ccc2c3c(ccc2c1)N1Cc2c(ccc4cc(C(=O)N/N=C/c5nccc6ccccc56)ccc24)N(C3)C1 | inactive

Test system: not listed separately
Assay: Cytostatic activity against human K562-TAX cells after 72 hrs by MTT assay
Assay type: functional, cell-based
Details: not given
Procedure, shortened: as §2

Row | Compound | IC50 [µM]
15 | O=C(N/N=C/c1nccc2ccccc12)c1ccc2c3c(ccc2c1)N1Cc2c(ccc4cc(C(=O)N/N=C/c5nccc6ccccc56)ccc24)N(C3)C1 | 10.1

Test system: BJ
Assay: Selectivity index, ratio of IC50 for human BJ cells to IC50 for human HCT116 cells
Assay type: functional
Details: not given

Row | Compound | Ratio IC50
16 | O=C(N/N=C/c1nccc2ccccc12)c1ccc2c3c(ccc2c1)N1Cc2c(ccc4cc(C(=O)N/N=C/c5nccc6ccccc56)ccc24)N(C3)C1 | 5.7

Test system: not listed separately
Assay: Metal chelating activity of the compound assessed as formation of Ni2+ complex by UV-vis spectrometry
Assay type: physicochemical
Details: not given

Row | Compound | Activity
17 | O=C(N/N=C/c1nccc2ccccc12)c1ccc2c3c(ccc2c1)N1Cc2c(ccc4cc(C(=O)N/N=C/c5nccc6ccccc56)ccc24)N(C3)C1 | Active

Test system: CCRF-CEM
Assay: Cell cycle arrest in human CCRF-CEM cells assessed as accumulation at G0/G1 phase at 5 times IC50 after 24 hrs by propidium iodide staining-based flow cytometry
Assay type: functional
Details: not given
Procedure, shortened: as §1

Row | Compound | Activity [%]
18 | O=C(N/N=C/c1nccc2ccccc12)c1ccc2c3c(ccc2c1)N1Cc2c(ccc4cc(C(=O)N/N=C/c5nccc6ccccc56)ccc24)N(C3)C1 | 46.56

Test system: Candida albicans
Assay: Antifungal activity against Candida albicans up to 200 uM after 24 to 48 hrs by broth microdilution method
Assay type: functional, organism-based
Details: not given

Row | Compound | Activity
19 | O=C(N/N=C/c1nccc2ccccc12)c1ccc2c3c(ccc2c1)N1Cc2c(ccc4cc(C(=O)N/N=C/c5nccc6ccccc56)ccc24)N(C3)C1 | inactive

Test system: Staphylococcus aureus
Assay: Antimicrobial activity against Staphylococcus aureus CCM 3953 up to 200 uM after 24 to 48 hrs by broth microdilution method
Assay type: functional, organism-based
Details: not given

Row | Compound | Activity
20 | O=C(N/N=C/c1nccc2ccccc12)c1ccc2c3c(ccc2c1)N1Cc2c(ccc4cc(C(=O)N/N=C/c5nccc6ccccc56)ccc24)N(C3)C1 | inactive

Test system: MRC5
Assay: Cytostatic activity against human MRC5 cells after 72 hrs by MTT assay
Assay type: ADME, cell-based
Details: MRC5, 72 h
Procedure, shortened: as §2

Row | Compound | IC50 [µM]
21 | O=C(N/N=C/c1nccc2ccccc12)c1ccc2c3c(ccc2c1)N1Cc2c(ccc4cc(C(=O)N/N=C/c5nccc6ccccc56)ccc24)N(C3)C1 | > 100

Test system: CCRF-CEM
Assay: Induction of apoptosis in human CCRF-CEM cells assessed as mitotic cells at 5 times IC50 after 24 hrs by pH3Ser10+ labeling-based flow cytometry
Assay type: functional
Details: not given

Row | Compound | Activity [%]
22 | O=C(N/N=C/c1nccc2ccccc12)c1ccc2c3c(ccc2c1)N1Cc2c(ccc4cc(C(=O)N/N=C/c5nccc6ccccc56)ccc24)N(C3)C1 | 1.52
